Laboratory results as given in ChEMBL document CHEMBL2311531, “Synthesis and antioxidant activities of 2-oxo-quinoline-3-carbaldehyde Schiff-base derivatives” (Bioorg Med Chem Lett, 2013).

Assays:
Type in all cases: functional
[1] = Antioxidant activity assessed as DPPH scavenging activity after 30 mins by spectrophotometry
In short: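 Sample in DMF at several concentrations added to 0.004% (w/v) DPPH in ethanol, incubated at 37 °C, A517 read after 30 min. Scavenging % = (Acontrol − Atest)/Acontrol × 100, control lacking scavenger. Triplicate; IC50 as concentration scavenging 50% of radicals.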

[2] = Antioxidant activity assessed as hydroxyl radical scavenging activity after 1 hr by spectrophotometry
In short: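 Salicylate method: 20 mM sodium salicylate, 1.5 mM FeSO4, sample at various concentrations and 6 mM H2O2 (stock levels) mixed, held 1 h in 37 °C water bath, A510 read against blank. Scavenging % from absorbance with vs without sample; triplicate; IC50 as concentration scavenging 50% of radicals.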

[3] = Antioxidant activity assessed as ABTS radical scavenging activity after 3 mins by spectrophotometry
In short: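 ABTS radical cation from 2 mM ABTS stock in PBS pH 7.4 reacted with 70 mM K2S2O8, standing in dark at room temperature 15-16 h; diluted with PBS to A734 0.700 ± 0.030. Sample solutions at several concentrations mixed with radical solution, absorbance read after 3 min at ambient temperature; PBS blank. Triplicate; IC50 as concentration scavenging 50% of radicals.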

[4] = Antioxidant activity assessed as superoxide anion radical scavenging activity after 5 mins by spectrophotometry
In short: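 Pyrogallol autoxidation at room temperature: sample in DMF at various concentrations added to 0.05 M Tris-HCl with 30 mM 1,2,3-trihydroxybenzene (stock), 5 min reaction, stopped with 8.0 M HCl (stock), A320 read against blank. Scavenging % from absorbance with vs without sample; triplicate; IC50 as concentration scavenging 50% of radicals.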

IC50 ([1]; read-out: IC50)	IC50 ([2]; read-out: IC50)	IC50 [3]	IC50 ([4]; read-out: IC50)	IC50 [1]	IC50 [2]	IC50 [4]	SMILES
439 µM	7680 µM	1810 µM	246 µM				CCCC/N=C/c1cc2ccccc2[nH]c1=O
63.2 µM	3560 µM	43.3 µM	379 µM				CCCC/N=C/c1cc2cc(C)ccc2[nH]c1=O
	3140 µM	368 µM	329 µM	Not Active			O=c1[nH]c2ccccc2cc1/C=N/Cc1ccccc1
	6920 µM	607 µM	310 µM	Not Active			Cc1ccc2[nH]c(=O)c(/C=N/Cc3ccccc3)cc2c1
	3310 µM	1210 µM	467 µM	Not Active			O=c1[nH]c2ccccc2cc1/C=N/CCO
498 µM	4180 µM	1190 µM	1480 µM				Cc1ccc2[nH]c(=O)c(/C=N/CCO)cc2c1
22.8 µM	1660 µM	11.7 µM	237 µM				O=c1[nH]c2ccccc2cc1/C=N/c1ccccc1O
26.2 µM	1350 µM	8.24 µM	286 µM				Cc1ccc2[nH]c(=O)c(/C=N/c3ccccc3O)cc2c1
92.1 µM		7.15 µM	306 µM		Not Active		O=c1[nH]c2ccccc2cc1/C=N/c1ccc(O)cc1
88.5 µM		5.24 µM	235 µM		Not Active		Cc1ccc2[nH]c(=O)c(/C=N/c3ccc(O)cc3)cc2c1
76.5 µM	1000 µM	11.8 µM	306 µM				O=c1[nH]c2ccccc2cc1/C=N/Nc1ccccc1
62.4 µM	1470 µM	8.47 µM	309 µM				Cc1ccc2[nH]c(=O)c(/C=N/Nc3ccccc3)cc2c1
170 µM	245 µM	11.4 µM				Not Active	O=c1[nH]c2ccccc2cc1/C=N/Nc1ccc([N+](=O)[O-])cc1
109 µM	350 µM	8.25 µM				Not Active	Cc1ccc2[nH]c(=O)c(/C=N/Nc3ccc([N+](=O)[O-])cc3)cc2c1
190 µM	375 µM	142 µM				Not Active	O=c1[nH]c2ccccc2cc1/C=N/Nc1ccc([N+](=O)[O-])cc1[N+](=O)[O-]
	749 µM	144 µM		Not Active		Not Active	Cc1ccc2[nH]c(=O)c(/C=N/Nc3ccc([N+](=O)[O-])cc3[N+](=O)[O-])cc2c1
266 µM	266 µM	1610 µM	169 µM				NS(=O)(=O)c1ccc(/N=C/c2cc3ccccc3[nH]c2=O)cc1
		1200 µM	258 µM	Not Active	Not Active		Cc1ccc2[nH]c(=O)c(/C=N/c3ccc(S(N)(=O)=O)cc3)cc2c1
729 µM	365 µM	20.6 µM	184 µM				N/N=C/c1cc2ccccc2[nH]c1=O
641 µM	790 µM	11.3 µM	153 µM				Cc1ccc2[nH]c(=O)c(/C=N/N)cc2c1
1660 µM		438 µM	381 µM		Not Active		O=C(O)c1ccc(/N=C/c2cc3ccccc3[nH]c2=O)cc1
		222 µM	409 µM	Not Active	Not Active		Cc1ccc2[nH]c(=O)c(/C=N/c3ccc(C(=O)O)cc3)cc2c1
2850 µM	5090 µM	485 µM	197 µM				O=C(Cc1ccncc1)N/N=C/c1cc2ccccc2[nH]c1=O
3580 µM	4690 µM	882 µM	209 µM				Cc1ccc2[nH]c(=O)c(/C=N/NC(=O)Cc3ccncc3)cc2c1
1290 µM	8730 µM	8.91 µM	256 µM				NS(=O)(=O)CC(=O)N/N=C/c1cc2ccccc2[nH]c1=O
3350 µM	5830 µM	9.17 µM	147 µM				Cc1ccc2[nH]c(=O)c(/C=N/NC(=O)CS(N)(=O)=O)cc2c1
118 µM	2010 µM	31.8 µM	463 µM				O=c1[nH]c2ccccc2cc1/C=N/O
160 µM	1980 µM	38.9 µM	389 µM				Cc1ccc2[nH]c(=O)c(/C=N/O)cc2c1
43.8 µM	73.8 µM	12.8 µM	15.6 µM				O=C1O[C@H]([C@@H](O)CO)C(O)=C1O [ASCORBIC ACID]
65.8 µM	24700 µM	37 µM	254 µM				Cc1cc(C(C)(C)C)c(O)c(C(C)(C)C)c1 [BUTYLATED HYDROXYTOLUENE]
